From ChEMBL document CHEMBL1123513, “Role of the C-terminal carboxylate in angiotensin II activity: alcohol, ketone, and ester analogues of angiotensin II” (1986)
Square brackets hold non-standard residues; d marks the D form. Peptide text beside a SMILES is read from it. * marks the point of attachment. αMeF = C[C@](N)(Cc1ccccc1)C(=O)O; Phe(ol) = N[C@H](CO)Cc1ccccc1; X1 = CC(=O)[C@H](Cc1ccccc1)N*

Columns and labels:
Rattus norvegicus [1] = species: Rattus norvegicus; experiment: Compound was tested for oxytocic response in rat; type: functional
Rattus norvegicus [2] = species: Rattus norvegicus; experiment: Compound was tested for pressor response in rat; type: functional
Summary of the method: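 Urethane-anesthetized male Zivic-Miller rats; blood pressure recorded from the cannulated left femoral artery via a linear core transducer. Peptides were injected into the cannulated right jugular vein with an automatic dispensing syringe. An AII dose-response curve was run before and after each analogue, so each animal served as its own control. Dose-response data are given as mean ± SEM, with the number of animals stated.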

Row | Compound | Activity (Rattus norvegicus [1]) [%] | Activity (Rattus norvegicus [2]) [%]
1 | COC(=O)[C@](C)(Cc1ccccc1)NC(=O)[C@@H]1CCCN1C(=O)[C@H](Cc1c[nH]cn1)NC(=O)[C@@H](NC(=O)[C@H](Cc1ccc(O)cc1)NC(=O)[C@@H](NC(=O)[C@H](CCCN=C(N)N)NC(=O)[C@H](CC(N)=O)NC(C)=O)C(C)C)C(C)C (Ac-NRVYVHP[αMeF]-OMe) | 0.002 | 0.001
2 | COC(=O)[C@H](Cc1ccccc1)NC(=O)[C@@H]1CCCN1C(=O)[C@H](Cc1c[nH]cn1)NC(=O)[C@@H](NC(=O)[C@H](Cc1ccc(O)cc1)NC(=O)[C@@H](NC(=O)[C@H](CCCN=C(N)N)NC(=O)[C@H](CC(N)=O)NC(C)=O)C(C)C)C(C)C (Ac-NRVYVHPF-OMe) | 20 | 13
3 | CC(=O)N[C@@H](CC(N)=O)C(=O)N[C@@H](CCCN=C(N)N)C(=O)N[C@H](C(=O)N[C@@H](Cc1ccc(O)cc1)C(=O)N[C@H](C(=O)N[C@@H](Cc1c[nH]cn1)C(=O)N1CCC[C@H]1C(=O)N[C@@H](Cc1ccccc1)C(C)=O)C(C)C)C(C)C (Ac-NRVYVHP-X1) | 0.4 | 0.03
4 | CC(=O)N[C@@H](CC(N)=O)C(=O)N[C@@H](CCCN=C(N)N)C(=O)N[C@H](C(=O)N[C@@H](Cc1ccc(O)cc1)C(=O)N[C@H](C(=O)N[C@@H](Cc1c[nH]cn1)C(=O)N1CCC[C@H]1C(=O)N[C@H](CO)Cc1ccccc1)C(C)C)C(C)C (Ac-NRVYVHP[Phe(ol)]) | 0.09 | 0.001
5 | H-NRVYVHPF-OH [ANGIOTENSIN AMIDE] | 100 | 100
